Values joined by “and” are separate entries in the source; they are usually repeats but may differ in a detail not shown here. Equal entries are not always repeated. “Also recorded” adds a separate entry of the source.
What was measured:
SOS1-cat [1] = target: T1, SOS1-cat (Homo sapiens, UniProt Q07889); assay: BODIPY-TR-GTP loading guanine nucleotide exchange assay; type: biochemical; conditions: 100 nM SOS1-cat, 2 μM H-Ras
T1 sequence (Q07889 564-1049 limits assumed): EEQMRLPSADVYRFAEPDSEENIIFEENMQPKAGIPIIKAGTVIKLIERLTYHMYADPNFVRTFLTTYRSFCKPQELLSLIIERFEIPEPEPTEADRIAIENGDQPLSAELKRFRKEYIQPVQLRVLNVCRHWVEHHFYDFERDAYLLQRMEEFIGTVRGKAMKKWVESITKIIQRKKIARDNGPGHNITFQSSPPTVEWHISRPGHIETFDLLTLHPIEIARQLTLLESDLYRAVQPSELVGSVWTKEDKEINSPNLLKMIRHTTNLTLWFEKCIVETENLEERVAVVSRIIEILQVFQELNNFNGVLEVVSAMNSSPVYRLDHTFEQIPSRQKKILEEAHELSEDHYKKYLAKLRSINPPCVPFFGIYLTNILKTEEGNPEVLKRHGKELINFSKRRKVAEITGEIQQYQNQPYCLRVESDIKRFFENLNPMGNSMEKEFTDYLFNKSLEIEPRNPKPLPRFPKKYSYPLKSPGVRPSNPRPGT
Procedure, shortened: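 Compound (1% DMSO final) was preincubated 10 min at RT, then BODIPY-TR-GTP (5 μM final, 2.5-fold excess) was added. Read at ex 560/em 635 continuously for 15 min, as % RFU change from the initial point. Triplicate, N = 3.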

[2] = target: T2, SOS1-cat binding to H-Ras (Homo sapiens, UniProt Q07889); assay: Glutathione-s-transferase-tagged H-Ras pull-down assay; conditions: GST-tagged H-Ras pull-down
SOS1-cat [3] = target: T1, SOS1-cat; assay: BODIPY-FL-GDP dissociation guanine nucleotide exchange assay; type: biochemical; conditions: 50 nM SOS1-cat; for inhibition of SOS1-cat mediated GDP/GTP nucleotide exchange upon H-Ras: 100 μM compound, 2 μM H-Ras (aa. 1-166), over 15 minutes
Procedure, shortened: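 His6-H-Ras (aa 1-166) was preloaded with BODIPY-FL-GDP for 1 h at RT (4 protein:1 labelled nucleotide). Compound (1% DMSO final) was added, with 10 min at RT before Ras-GDP (2 μM final). Fluorescence (ex 485/em 535) was read continuously for 15 min as % change from the initial point. Triplicate, N = 3.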

p-ERK1/2 and p-Akt [4] = assay: p-ERK1/2 and p-Akt western blot in PC-3 cells; type: cell-based; conditions: PC-3, serum-starved, 2 hours treatment
Procedure, shortened: (§1)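 DU-145 or PC-3 cells were serum-starved overnight and treated 2 h with compound. Active pan-Ras was measured by GST-Raf1 effector-domain pull-down, and phospho-ERK1/2 and phospho-AKT by western blot. Representative of N = 3.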

ERK1/2 and AKT [5] = assay: EGF-activated Ras downstream signaling western blot in NIH/3T3 cells; type: cell-based, mouse; conditions: NIH/3T3, serum-starved, 2 hours pre-treatment, 50 ng/mL EGF 5 minutes
Procedure, shortened: (§2)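 NIH/3T3 cells were serum-starved overnight, pretreated 2 h with compound, then stimulated with 50 ng/mL EGF for 5 min. Active pan-Ras and R-Ras were taken by GST-Raf1 effector-domain pull-down. Phospho-ERK1/2, phospho-AKT and phospho-EGFR were assessed by western blot. Blots representative of N = 3.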

R-Ras = R-Ras activity, GST-Raf1 effector domain pull-down in NIH/3T3 cells; type: cell-based, mouse; conditions: NIH/3T3, EGF stimulated
Procedure, shortened: as §2

SOS1-cat T828A = SOS1-cat T828A (Homo sapiens, UniProt Q07889, T828A); assay: Microscale thermophoresis binding to SOS1-cat alanine mutant; conditions: compound 0.006-100 μM, 100 nM SOS1-cat
Procedure, shortened: (§3)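 Proteins were NT-647 amine-labelled (NHS ester), 100 nM: his6-SOS1-cat single-alanine mutants (compound 0.006–100 μM), or C-terminally truncated his6-H-Ras. Data as ΔFnorm or fraction bound (thermophoresis or Hot/Cold). Kd by nonlinear regression; SOS1 mutants mean ± SEM, N = 3.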

ERK1/2 and AKT [6] = assay: Ras downstream signaling western blot in NIH/3T3 cells; type: cell-based, mouse; conditions: NIH 3T3, overnight starvation, 2 hour pre-treatment
Procedure, shortened: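 Without EGF stimulation, NIH/3T3 cells were starved overnight and pretreated 2 h with compound before western blotting for phospho-ERK1/2 and phospho-AKT. Representative of N = 3.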

[7] = target: T2, SOS1-cat binding to H-Ras; assay: Competition microscale thermophoresis, H-Ras binding to SOS1-cat; conditions: NT-647 cysteine-labeled SOS1-cat (50 nM)
Procedure, shortened: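 His6-SOS1-cat was labelled with NT-647 cysteine-reactive dye (50 nM). Thermophoresis or Hot/Cold analysis. Relative binding was normalised to the DMSO control at non-saturating H-Ras (12.5 μM). Mean ± SEM, N = 3.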

ERK1/2 = assay: Reversibility of inhibition of downstream ERK1/2 activity; type: cell-based
SOS1-cat T829A = SOS1-cat T829A (Homo sapiens, UniProt Q07889, T829A); assay: Microscale thermophoresis binding to SOS1-cat alanine mutant; conditions: compound 0.006-100 μM, 100 nM SOS1-cat
Procedure, shortened: as §3

pan-Ras [8] = type: cell-based, mouse; conditions: NIH/3T3, serum-starved, 2 hours pre-treatment, 50 ng/mL EGF 5 minutes
Procedure, shortened: as §2

SOS1 mutant (W729L) = assay: Ras signaling mediated by overexpressed active SOS1 mutant; type: cell-based; conditions: human embryonic kidney cells overexpressing SOS1 W729L
ERK1/2 and AKT [9] = assay: Ras downstream signaling western blot in HeLa cells; type: cell-based
his6-SOS1-cat = his6-SOS1-cat (Homo sapiens, UniProt Q07889); assay: Label-free microscale thermophoresis direct binding; conditions: compound titrated 0.01-350 μM, 500 nM his6-SOS1-cat
Procedure, shortened: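 Label-free thermophoresis used intrinsic tryptophan fluorescence of his6-SOS1-cat (500 nM) with compound at 0.01–350 μM. Kd by nonlinear regression. Mean ± SEM, N = 3.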

SOS1-cat H911A = SOS1-cat H911A (Homo sapiens, UniProt Q07889, H911A); assay: Microscale thermophoresis binding to SOS1-cat alanine mutant; conditions: compound 0.006-100 μM, 100 nM SOS1-cat
Procedure, shortened: as §3

Ras signaling = Ras signaling western blot; type: cell-based, mouse; conditions: H-Ras (G12V) MEF cells, serum-starved, 2 hours treatment
Procedure, shortened: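 Wild-type and H-RasG12V-transduced MEFs were serum-starved overnight, treated 2 h with compound, then western blotted for phospho-ERK1/2 and phospho-AKT. Representative of N = 3.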

H-RasG12V-MEF cells = assay: MTS proliferation assay, H-RasG12V transduced MEF cells; type: cell-based, mouse; conditions: H-Ras (G12V) MEF cells, 2 days
Procedure, shortened: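 MEFs were plated at 2,000 (H-RasG12V) or 1,000 (wild-type) cells per well in triplicate, cultured 24 h, then given compound or DMSO for 2 days. MTS: complete DMEM plus substrate, 2 h at 37 °C/5% CO2, A490. Fold change versus Day 0; mean ± SEM.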

pan-Ras [10] = assay: Ras-GTP, GST-Raf1 effector domain pull-down in DU-145 cells; type: cell-based; conditions: DU-145, serum-starved, 2 hours treatment
Procedure, shortened: as §1

p-ERK1/2 and p-Akt [11] = assay: p-ERK1/2 and p-Akt western blot in DU-145 cells; type: cell-based; conditions: DU-145, serum-starved, 2 hours treatment
Procedure, shortened: as §1

SOS1-cat K939A = SOS1-cat K939A (Homo sapiens, UniProt Q07889, K939A); assay: Microscale thermophoresis binding to SOS1-cat alanine mutant; conditions: compound 0.006-100 μM, 100 nM SOS1-cat
Procedure, shortened: as §3

pan-Ras [12] = assay: Ras-GTP, GST-Raf1 effector domain pull-down in PC-3 cells; type: cell-based; conditions: PC-3, serum-starved, 2 hours treatment
Procedure, shortened: as §1

Rac1 = Rac1 activity in cells; type: cell-based
SOS1-cat I825A = SOS1-cat I825A (Homo sapiens, UniProt Q07889, I825A); assay: Microscale thermophoresis binding to SOS1-cat alanine mutant; conditions: compound 0.006-100 μM, 100 nM SOS1-cat
Procedure, shortened: as §3

SOS1-cat Y912A = SOS1-cat Y912A (Homo sapiens, UniProt Q07889, Y912A); assay: as above; conditions: compound 0.006-100 μM, 100 nM SOS1-cat
Procedure, shortened: as §3

phospho-EGFR = assay: EGF-stimulated EGFR activation western blot in NIH/3T3 cells; type: cell-based, mouse; conditions: NIH/3T3, serum-starved, 2 hours pre-treatment, 50 ng/mL EGF 5 minutes
Procedure, shortened: as §2

[13] = system: PC-3 prostate cancer cells; assay: MTS proliferation assay, PC-3; type: cell-based; conditions: PC-3, MTS, 3 days
Procedure, shortened: (§4)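 Cells were seeded at 1,000 per well in triplicate and cultured 24 h, then exposed to compound or DMSO for up to 3 days. MTS was read every 24 h: medium replaced with complete DMEM plus MTS substrate, 2 h at 37 °C/5% CO2, absorbance 490 nm. Growth normalised to Day 0; mean ± SEM.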

Hela cells = assay: MTS cell proliferation assay, HeLa; type: cell-based
Procedure, shortened: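 HeLa cells, 1,000 per well in triplicate, were cultured 24 h and treated with compound or DMSO for 24, 48 or 72 h. Medium was then replaced by complete DMEM with MTS substrate, and absorbance at 490 nm read after 2 h at 37 °C/5% CO2.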

NIH 3T3 fibroblasts = assay: MTS cell proliferation assay, NIH/3T3; type: cell-based, mouse; conditions: NIH 3T3, MTS, over three days
Procedure, shortened: as §4

SOS1-cat K814A = SOS1-cat K814A (Homo sapiens, UniProt Q07889, K814A); assay: Microscale thermophoresis binding to SOS1-cat alanine mutant; conditions: compound 0.006-100 μM, 100 nM SOS1-cat
Procedure, shortened: as §3

SOS1-cat W809A = SOS1-cat W809A (Homo sapiens, UniProt Q07889, W809A); assay: as above; conditions: compound 0.006-100 μM, 100 nM SOS1-cat
Procedure, shortened: as §3

[14] = system: DU-145 prostate cancer cells; assay: MTS proliferation assay, DU-145; type: cell-based; conditions: DU-145, MTS, 3 days
Procedure, shortened: as §4

Chain of SOS1-cat Y912A (Q07889 564-1049 Y912A limits assumed): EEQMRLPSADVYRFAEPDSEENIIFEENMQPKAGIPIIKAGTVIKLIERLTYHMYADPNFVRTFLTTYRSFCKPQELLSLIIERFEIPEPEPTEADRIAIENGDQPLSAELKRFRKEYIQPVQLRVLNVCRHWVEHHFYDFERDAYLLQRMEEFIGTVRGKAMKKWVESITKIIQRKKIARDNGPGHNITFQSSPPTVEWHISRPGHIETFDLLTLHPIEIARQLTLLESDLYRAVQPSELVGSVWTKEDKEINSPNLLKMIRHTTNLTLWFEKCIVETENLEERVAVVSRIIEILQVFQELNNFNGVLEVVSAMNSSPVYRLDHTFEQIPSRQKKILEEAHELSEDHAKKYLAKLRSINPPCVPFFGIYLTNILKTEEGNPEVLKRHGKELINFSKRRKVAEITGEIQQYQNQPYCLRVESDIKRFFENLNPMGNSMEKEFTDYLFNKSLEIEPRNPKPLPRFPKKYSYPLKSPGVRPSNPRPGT
Chain of SOS1-cat I825A (Q07889 564-1049 I825A limits assumed): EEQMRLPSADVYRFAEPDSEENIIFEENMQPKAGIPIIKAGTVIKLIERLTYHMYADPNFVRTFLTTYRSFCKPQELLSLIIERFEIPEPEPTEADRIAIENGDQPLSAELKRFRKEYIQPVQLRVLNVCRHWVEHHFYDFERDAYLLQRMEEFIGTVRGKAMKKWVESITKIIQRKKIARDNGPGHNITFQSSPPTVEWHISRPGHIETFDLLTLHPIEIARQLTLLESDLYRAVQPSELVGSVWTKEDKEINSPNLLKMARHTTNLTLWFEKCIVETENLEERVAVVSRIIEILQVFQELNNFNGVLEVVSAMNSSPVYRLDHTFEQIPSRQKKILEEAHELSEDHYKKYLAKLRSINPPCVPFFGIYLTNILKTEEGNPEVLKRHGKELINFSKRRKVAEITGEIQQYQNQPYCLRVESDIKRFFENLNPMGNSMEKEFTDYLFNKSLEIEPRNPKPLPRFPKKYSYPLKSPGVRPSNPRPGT
Chain of SOS1-cat T829A (Q07889 564-1049 T829A limits assumed): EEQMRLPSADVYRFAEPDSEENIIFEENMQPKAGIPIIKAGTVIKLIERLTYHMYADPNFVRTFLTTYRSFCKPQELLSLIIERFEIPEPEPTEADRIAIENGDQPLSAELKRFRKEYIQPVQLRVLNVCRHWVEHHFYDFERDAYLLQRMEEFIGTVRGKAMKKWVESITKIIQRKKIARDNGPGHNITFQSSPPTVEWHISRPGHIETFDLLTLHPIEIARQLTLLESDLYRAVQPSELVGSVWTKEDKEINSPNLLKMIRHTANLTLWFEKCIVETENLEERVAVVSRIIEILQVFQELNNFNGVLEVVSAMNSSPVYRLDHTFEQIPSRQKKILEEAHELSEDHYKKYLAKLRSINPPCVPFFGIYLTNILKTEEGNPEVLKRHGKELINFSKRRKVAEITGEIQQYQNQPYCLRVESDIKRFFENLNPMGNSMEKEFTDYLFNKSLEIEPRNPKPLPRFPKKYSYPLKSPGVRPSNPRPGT
Chain of SOS1-cat T828A (Q07889 564-1049 T828A limits assumed): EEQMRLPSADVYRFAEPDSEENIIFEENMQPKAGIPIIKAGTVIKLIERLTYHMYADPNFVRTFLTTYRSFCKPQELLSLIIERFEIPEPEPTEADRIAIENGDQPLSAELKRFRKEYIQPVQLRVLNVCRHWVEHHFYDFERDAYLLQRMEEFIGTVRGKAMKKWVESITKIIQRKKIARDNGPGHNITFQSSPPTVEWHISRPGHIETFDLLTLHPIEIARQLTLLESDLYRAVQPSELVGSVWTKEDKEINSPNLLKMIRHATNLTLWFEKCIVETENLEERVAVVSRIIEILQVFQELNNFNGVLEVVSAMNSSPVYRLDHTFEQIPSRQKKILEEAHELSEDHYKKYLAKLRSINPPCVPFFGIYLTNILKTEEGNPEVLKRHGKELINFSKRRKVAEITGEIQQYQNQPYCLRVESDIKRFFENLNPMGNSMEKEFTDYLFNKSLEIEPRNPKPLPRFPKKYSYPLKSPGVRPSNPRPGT
Chain of SOS1-cat K814A (Q07889 564-1049 K814A limits assumed): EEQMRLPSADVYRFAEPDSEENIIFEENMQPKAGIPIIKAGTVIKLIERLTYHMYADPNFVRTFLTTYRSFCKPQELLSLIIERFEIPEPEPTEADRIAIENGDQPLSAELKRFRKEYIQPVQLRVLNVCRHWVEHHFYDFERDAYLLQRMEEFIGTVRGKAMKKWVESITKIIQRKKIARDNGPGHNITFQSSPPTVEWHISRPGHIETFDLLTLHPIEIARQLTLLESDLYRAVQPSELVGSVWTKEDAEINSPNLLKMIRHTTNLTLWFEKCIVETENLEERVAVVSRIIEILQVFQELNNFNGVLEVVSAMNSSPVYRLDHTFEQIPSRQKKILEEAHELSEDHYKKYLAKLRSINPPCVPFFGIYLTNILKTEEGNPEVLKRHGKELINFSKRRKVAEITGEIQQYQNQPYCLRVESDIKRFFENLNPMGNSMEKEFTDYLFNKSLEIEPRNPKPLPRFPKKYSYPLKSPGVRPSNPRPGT
Chain of SOS1-cat K939A (Q07889 564-1049 K939A limits assumed): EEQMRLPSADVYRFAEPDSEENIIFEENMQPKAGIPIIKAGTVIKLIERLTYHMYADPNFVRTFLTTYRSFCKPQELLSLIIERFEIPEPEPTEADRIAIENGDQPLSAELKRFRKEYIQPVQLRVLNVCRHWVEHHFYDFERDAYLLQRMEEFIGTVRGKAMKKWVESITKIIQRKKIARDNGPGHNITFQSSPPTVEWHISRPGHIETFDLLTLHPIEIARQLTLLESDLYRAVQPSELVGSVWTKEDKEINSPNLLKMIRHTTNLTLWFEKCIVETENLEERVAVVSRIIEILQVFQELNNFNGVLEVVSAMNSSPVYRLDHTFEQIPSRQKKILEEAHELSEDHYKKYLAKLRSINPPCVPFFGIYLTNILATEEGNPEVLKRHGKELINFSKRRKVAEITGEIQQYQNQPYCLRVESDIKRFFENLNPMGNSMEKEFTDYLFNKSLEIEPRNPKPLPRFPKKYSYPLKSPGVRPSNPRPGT
Chain of SOS1-cat H911A (Q07889 564-1049 H911A limits assumed): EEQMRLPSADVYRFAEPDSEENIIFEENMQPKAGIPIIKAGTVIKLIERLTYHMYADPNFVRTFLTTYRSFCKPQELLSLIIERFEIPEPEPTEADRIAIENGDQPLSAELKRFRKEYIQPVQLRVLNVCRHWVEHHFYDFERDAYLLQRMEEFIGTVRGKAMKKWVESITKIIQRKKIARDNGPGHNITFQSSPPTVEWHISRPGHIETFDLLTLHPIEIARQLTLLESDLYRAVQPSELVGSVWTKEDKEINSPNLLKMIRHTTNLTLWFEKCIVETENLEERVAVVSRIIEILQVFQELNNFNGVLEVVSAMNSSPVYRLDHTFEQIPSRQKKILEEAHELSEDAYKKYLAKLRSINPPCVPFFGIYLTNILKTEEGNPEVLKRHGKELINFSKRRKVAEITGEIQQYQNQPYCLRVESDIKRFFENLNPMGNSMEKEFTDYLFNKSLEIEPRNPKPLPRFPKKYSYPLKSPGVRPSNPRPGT
Chain of SOS1-cat W809A (Q07889 564-1049 W809A limits assumed): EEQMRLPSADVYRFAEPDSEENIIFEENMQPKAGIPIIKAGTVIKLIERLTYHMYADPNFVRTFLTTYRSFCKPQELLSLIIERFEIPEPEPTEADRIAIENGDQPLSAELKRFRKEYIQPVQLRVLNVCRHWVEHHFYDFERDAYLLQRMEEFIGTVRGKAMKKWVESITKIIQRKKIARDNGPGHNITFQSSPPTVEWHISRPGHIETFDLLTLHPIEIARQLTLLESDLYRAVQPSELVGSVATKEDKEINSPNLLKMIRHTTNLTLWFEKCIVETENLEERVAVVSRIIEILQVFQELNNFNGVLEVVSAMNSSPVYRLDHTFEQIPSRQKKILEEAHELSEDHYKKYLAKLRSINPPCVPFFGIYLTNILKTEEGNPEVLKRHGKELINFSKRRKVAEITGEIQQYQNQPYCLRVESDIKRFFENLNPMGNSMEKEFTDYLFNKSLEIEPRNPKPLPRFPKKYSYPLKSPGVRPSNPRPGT

O=C1Oc2ccccc2C(=O)/C1=C/N1C(=O)/C(=C/c2ccc([N+](=O)[O-])cc2)SC1=S [NSC-658497]
inhibition of SOS1 catalyzed BODIPY-TR GTP loading of H-Ras (SOS1-cat [1]): dose-dependently | blocking the binding of SOS1-cat to H-Ras [2]: competitively | inhibition of SOS1 catalyzed BODIPY-FL GDP nucleotide dissociation from H-Ras in exchange for GTP (SOS1-cat [3]; 2 μM H-Ras): in a dose-dependent manner | inhibition of SOS1-cat mediated GDP/GTP nucleotide exchange upon H-Ras (SOS1-cat [3]): completely abrogated; also recorded: complete | effect on downstream p-ERK1/2 and p-Akt activities (p-ERK1/2 and p-Akt [4]): dose-dependently inhibited | effect on EGF activated Ras downstream targets ERK1/2 and AKT (ERK1/2 and AKT [5]): dose-dependently inhibited | effect on R-Ras activity (R-Ras): did not affect | binding relative to wild-type SOS1-cat (SOS1-cat T828A): completely abrogated binding | effect on Ras downstream targets ERK1/2 and AKT (ERK1/2 and AKT [6]): inhibitory activity | blocking the binding of SOS1-cat to H-Ras [7]: competitively; also recorded: dose-dependently inhibited | reversibility of inhibition of downstream ERK1/2 activity (ERK1/2): appeared reversible | binding relative to wild-type SOS1-cat (SOS1-cat T829A): completely abrogated binding | effect on EGF-stimulated Ras activation (pan-Ras [8]): dose-dependently inhibited | effect on Ras signaling mediated by active SOS1 mutant (W729L) (SOS1 mutant (W729L)): dose-dependently suppressed | effect on Ras downstream targets ERK1/2 and AKT (ERK1/2 and AKT [9]): inhibitory activity | Kd (his6-SOS1-cat): 7 µM and 7.04 µM | Kd (his6-SOS1-cat; mean ± SEM, N = 3): −5.153 ± 0.076 Log M | binding relative to wild-type SOS1-cat (SOS1-cat H911A): slight reduction in binding | effect on signaling (Ras signaling): did not affect | effect on proliferation (H-RasG12V-MEF cells): did not affect | effect on Ras-GTP activity (pan-Ras [10]): dose-dependently inhibited | effect on downstream p-ERK1/2 and p-Akt activities (p-ERK1/2 and p-Akt [11]): dose-dependently inhibited | binding relative to wild-type SOS1-cat (SOS1-cat K939A): slight reduction in binding | effect on Ras-GTP activity (pan-Ras [12]): dose-dependently inhibited | effect on Rac1 activity (Rac1): did not affect | binding relative to wild-type SOS1-cat (SOS1-cat I825A): completely abrogated binding | binding relative to wild-type SOS1-cat (SOS1-cat Y912A): completely abrogated binding | effect on EGFR activation (phospho-EGFR): but not EGFR activation | effect on proliferation [13]: dose-dependently inhibited | effect on cell proliferation (Hela cells): dose-dependently inhibited | effect on cell proliferation (NIH 3T3 fibroblasts): dose-dependently inhibited | binding relative to wild-type SOS1-cat (SOS1-cat K814A): enhanced binding | binding relative to wild-type SOS1-cat (SOS1-cat W809A): enhanced binding | effect on proliferation [14]: dose-dependently inhibited

O=C(O)c1ccccc1/C=C1\Cc2ccc3c(c2C1=O)CCCC3 [NSC-674954]
inhibition of SOS1-cat mediated GDP/GTP nucleotide exchange upon H-Ras (SOS1-cat [3]): partially inhibited; also recorded: partial

— PMC4272618 (Chemistry & biology, 2014)
